Experiment [1] deals with Tubulin beta chain (Bos taurus) (UniProt Q6B856). The conditions noted are these: 5 uM.
Experiment [2] concerns cancer cell lines (55). Kind of experiment: Mean graph midpoint (MGM) for growth inhibition of all human cancer cell lines (55). It counts as functional.
For experiment [3], the target named is Tubulin beta chain (Bos taurus, UniProt Q6B856). Kind of experiment: Inhibition of bovine tubulin polymerization. Put shortly: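 Electrophoretically homogeneous bovine brain tubulin. Polymerization followed spectrophotometrically with a temperature jump from 2-4 °C to 30 °C.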
Experiment [4] deals with MCF7. Kind of experiment: Inhibition of DNA synthesis in MCF-7 cells. It counts as functional, cell-based. The following applies: Homo sapiens. Put shortly: (§1)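 Cells seeded at 10^5/well and grown 24 h at 37 °C, then given inhibitor in DMSO at 3-5 concentrations, 3-4 wells each, for 48 h. [3H]thymidine pulse for 2 h. TCA-precipitated label solubilized in perchloric acid and counted.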

The subject of experiment [5] is DU-145. Kind of experiment: In vitro cytotoxicity against human prostate DU-145 cells. It counts as functional.
The target in experiment [6] is Tubulin beta chain (Bos taurus) (UniProt Q6B856). Kind of experiment: Percentage inhibition of binding of [3H]colchicine to tubulin at 50 uM.
Experiment [7] deals with SF-539. Kind of experiment: In vitro cytotoxicity against human CNS SF-539 cells. It counts as functional.
Experiment [8] concerns HOP-62. Kind of experiment: In vitro cytotoxicity against human lung HOP-62 cells. It counts as functional.
For experiment [9], the target named is Epidermal growth factor receptor (Mus musculus, UniProt Q01279). Kind of experiment: Inhibition of epidermal growth factor receptor phosphorylation in BaF3 mouse lymphoid cells. In kind it is cell-based. Put shortly: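 BaF3/EGFR cells serum-starved 24 h, then about 10^7 cells/mL treated 2 h at 37 °C with inhibitor at 3-5 concentrations. Chilled 20 min, then given EGF 100 ng/mL for 7 min on ice. Lysates precipitated on concanavalin A beads, run on SDS/PAGE, and immunoblotted with antiphosphotyrosine using ECL detection.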

In experiment [10] the test system is HCT-116. Kind of experiment: In vitro cytotoxicity against human colon HCT116 cell culture. It counts as functional.
Experiment [11] has as its system CCRF-CEM. Kind of experiment: Cytotoxic effect on human leukemia CCRF-CEM cells. In kind it is functional.
For experiment [12], the system named is MDA-MB-435. Kind of experiment: In vitro cytotoxicity against human breast MDA-MB-435 cells. In kind it is functional.
Experiment [13] has as its system MCF-10A. Kind of experiment: Inhibition of DNA synthesis in MCF-10A cells. The following applies: Homo sapiens. In kind it is functional, cell-based. Put shortly:
as §1

In experiment [14] the test system is OVCAR-3. Kind of experiment: In vitro cytotoxicity against human ovarian OVCAR-3 cells. In kind it is functional.
Experiment [15] concerns UACC-62. Kind of experiment: In vitro cytotoxicity against human melanoma UACC-62 cells. In kind it is functional.
The subject of experiment [16] is Cancer cell lines. Kind of experiment: Mean graph mid point (MGM) for growth inhibition of all human cancer cell lines successfully tested. It counts as functional.
Experiment [17] concerns SN12C. Kind of experiment: In vitro cytotoxicity against human renal SN12C cells. It counts as functional.
For experiment [18], the target named is Tyrosine-protein kinase SYK (Homo sapiens, UniProt P43405). Kind of experiment: In vitro inhibition of Syk protein tyrosine kinase. In kind it is functional. Put shortly: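 Full-length GST-Syk from baculovirus-infected Sf9 cell lysates, held on glutathione-agarose. Stopped with 10 mM EDTA, beads washed, read by scintillation counting. IC50 determined graphically against DMSO control.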

A value given as a limit tells only on which side of the number the result lay.

By Inhibition is commonly meant the percentage by which the read-out fell short of the control. The low end stands for a response near the control, the high end for a response far below the control. Usually IC50 stands for the concentration that inhibits the measured activity by half. Lower therefore signals greater potency. As usually defined, the GI50 is the concentration giving 50% growth inhibition. Low readings indicate more potent growth inhibition, high ones less potent growth inhibition.

Chain of Epidermal growth factor receptor (Q01279 whole entry): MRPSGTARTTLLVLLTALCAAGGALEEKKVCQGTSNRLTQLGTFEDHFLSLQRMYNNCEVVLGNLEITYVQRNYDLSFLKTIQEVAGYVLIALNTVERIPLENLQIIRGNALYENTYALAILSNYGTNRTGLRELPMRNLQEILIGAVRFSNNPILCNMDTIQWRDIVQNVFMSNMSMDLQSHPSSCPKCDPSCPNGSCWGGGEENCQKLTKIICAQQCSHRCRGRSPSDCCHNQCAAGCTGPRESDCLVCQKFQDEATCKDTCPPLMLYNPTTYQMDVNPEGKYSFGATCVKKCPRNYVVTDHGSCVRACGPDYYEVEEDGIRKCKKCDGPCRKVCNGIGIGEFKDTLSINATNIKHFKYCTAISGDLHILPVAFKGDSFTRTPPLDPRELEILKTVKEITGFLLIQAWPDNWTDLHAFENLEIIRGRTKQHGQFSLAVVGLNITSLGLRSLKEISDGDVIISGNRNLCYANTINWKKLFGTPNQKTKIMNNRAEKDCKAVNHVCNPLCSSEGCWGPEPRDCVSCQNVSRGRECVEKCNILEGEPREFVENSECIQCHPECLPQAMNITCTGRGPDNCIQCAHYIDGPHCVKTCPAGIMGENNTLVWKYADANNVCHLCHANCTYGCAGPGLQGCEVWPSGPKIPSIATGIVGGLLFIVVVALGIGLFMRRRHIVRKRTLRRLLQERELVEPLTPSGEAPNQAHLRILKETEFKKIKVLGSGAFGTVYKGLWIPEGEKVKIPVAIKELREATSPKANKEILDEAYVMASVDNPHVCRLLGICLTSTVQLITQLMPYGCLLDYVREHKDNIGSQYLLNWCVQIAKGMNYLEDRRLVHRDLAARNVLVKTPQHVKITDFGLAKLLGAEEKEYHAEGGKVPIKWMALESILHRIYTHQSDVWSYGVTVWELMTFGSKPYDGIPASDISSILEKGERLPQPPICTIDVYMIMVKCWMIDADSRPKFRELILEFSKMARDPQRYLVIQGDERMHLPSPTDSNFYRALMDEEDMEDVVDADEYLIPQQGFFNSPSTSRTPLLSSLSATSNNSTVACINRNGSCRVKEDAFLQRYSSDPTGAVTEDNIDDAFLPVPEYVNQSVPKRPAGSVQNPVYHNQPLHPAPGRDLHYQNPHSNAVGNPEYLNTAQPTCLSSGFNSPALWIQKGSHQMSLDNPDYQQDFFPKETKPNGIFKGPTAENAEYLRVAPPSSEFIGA
Chain of Tubulin beta chain (Q6B856 whole entry): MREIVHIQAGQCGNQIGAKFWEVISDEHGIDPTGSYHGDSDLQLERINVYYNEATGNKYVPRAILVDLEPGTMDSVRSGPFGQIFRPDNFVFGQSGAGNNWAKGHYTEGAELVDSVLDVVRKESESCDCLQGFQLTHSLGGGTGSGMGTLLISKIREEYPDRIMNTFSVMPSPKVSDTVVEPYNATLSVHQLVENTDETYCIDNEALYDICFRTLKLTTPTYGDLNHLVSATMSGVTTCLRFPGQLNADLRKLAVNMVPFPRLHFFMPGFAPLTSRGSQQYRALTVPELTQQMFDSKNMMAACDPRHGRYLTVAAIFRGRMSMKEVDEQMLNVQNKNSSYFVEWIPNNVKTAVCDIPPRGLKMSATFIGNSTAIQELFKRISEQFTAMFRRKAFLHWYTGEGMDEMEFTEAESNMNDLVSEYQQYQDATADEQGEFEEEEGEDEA
Chain of Tubulin beta chain (Bos taurus) (Q6B856 whole entry): as above

In the case of `COc1ccc(/C=C\c2cc(OC)c(OC)c(OC)c2)cc1O`, the Inhibition in [1] stood at 98%.
The molecule `CC(C)CCCC(C)[C@H]1CC[C@H]2[C@@H]3CCC4C[C@@H](NC(=O)c5cc(NCc6cc(O)ccc6O)ccc5O)CC[C@]4(C)[C@H]3CC[C@]12C` (stereo not given in full) had an MGM in experiment [2] above 100 µM. In addition, the 50% inhibitory concentration (IC50) was above 40 µM in experiment [3] and above 50 µM in [4].
Take `CCCCCCNC(=O)c1cc(NCc2cc(O)ccc2O)ccc1O`: the 50% growth inhibitory concentration (GI50) is 15 µM in [5]; 2.3 µM in experiment [7]; 19 µM in experiment [8]; 17 µM in [10]; 0.56 µM in experiment [11]; 15 µM in experiment [12]. The GI50 amounted to 4 µM in experiment [14], 12 µM in [15] and 6.1 µM in experiment [17]. The Inhibition in [6] was 45%. Also, the IC50 in [3] came to 3.6 µM; in [9], 14 µM; in [4], 11 µM; in [13], 14 µM. Besides, the MGM in experiment [16] came to 8.7 µM.
Turning to `O=C(NCCc1ccc(F)cc1)c1cc(NCc2cc(O)ccc2O)ccc1O`, the concentration for 50% growth inhibition (GI50) in experiment [5] is 18 µM; in experiment [7], 9.2 µM; in experiment [8], 12 µM; in experiment [10], 9.2 µM; in experiment [11] it was 0.29 µM; in [12], 13 µM. Also, the GI50 in experiment [14] was found to be 11 µM; in experiment [15], 7.8 µM; in experiment [17], 7.7 µM. Also, in experiment [6], the Inhibition came to 38%. Moreover, the IC50 in experiment [3] was found to be 4 µM; in experiment [18], 5 µM; in [9], 4 µM; in experiment [4], 12 µM; in experiment [13] it was 10 µM. The molecule further yielded an MGM in experiment [16] of 0.35 µM.
`O=C(NCCN1CCOCC1)c1cc(NCc2cc(O)ccc2O)ccc1O`: the 50% growth inhibitory concentration (GI50) in [5] amounted to 17 µM; in experiment [7], 19 µM; in experiment [10] it was 20 µM; in experiment [11], 1.8 µM; in experiment [12], 13 µM; in [14], 87 µM. Also, the concentration for 50% growth inhibition (GI50) turned out to be 17 µM in experiment [15] and 22 µM in [17]. In experiment [6], the Inhibition came out at 34%. For the same molecule, the IC50 in [3] was 2.1 µM; in [18], 1.5 µM; in experiment [9] it was above 50 µM; in experiment [4] it was 14 µM; in experiment [13] it was 16 µM. Besides, the MGM in experiment [16] stood at 19.5 µM.

The record behind these values is ChEMBL document CHEMBL1134836, “Design, synthesis, and biological evaluation of a series of lavendustin A analogues that inhibit EGFR and Syk tyrosine kinases, as well as tubulin polymerization” (J Med Chem, 2001).
